Results taken from ChEMBL document CHEMBL3352380, “Development of benzo[d]oxazol-2(3H)-ones derivatives as novel inhibitors of Mycobacterium tuberculosis InhA” (Bioorg Med Chem, 2014).
Values after ≈ are worked out from the molar mass of the structure shown.

Assays:
[1] = system: Mycobacterium tuberculosis; test: Antimicrobial activity against Mycobacterium tuberculosis H37Rv ATCC 27294 after 28 days by two-fold agar dilution method; format: functional; conditions: H37Rv ATCC 27294, 672 h
Outline: (§1)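 Two-fold serial dilutions in Middlebrook 7H11 agar with OADC supplement, final 50 to 0.78 µg/mL. Inoculum from fresh 7H11/OADC slants, adjusted to 1 mg/mL wet weight in 0.05% Tween 80 saline and diluted 10^-2 (~10^7 cfu/mL), spotted onto drug-containing agar tubes. Incubated at 37 °C; MIC is the lowest concentration inhibiting growth, read at 28 days.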

[2] = molecular target: T1, Enoyl-[acyl-carrier-protein] reductase [NADH] (Mycobacterium tuberculosis) (UniProt P9WGR1); test: Inhibition of Mycobacterium tuberculosis recombinant His6-tagged InhA expressed in Escherichia coli BL21(DE3) using 2-trans-decenoyl-CoA as substrate at 10 uM incubated for 2 hrs prior to substrate addition by spectrophotometry
T1 sequence (whole entry): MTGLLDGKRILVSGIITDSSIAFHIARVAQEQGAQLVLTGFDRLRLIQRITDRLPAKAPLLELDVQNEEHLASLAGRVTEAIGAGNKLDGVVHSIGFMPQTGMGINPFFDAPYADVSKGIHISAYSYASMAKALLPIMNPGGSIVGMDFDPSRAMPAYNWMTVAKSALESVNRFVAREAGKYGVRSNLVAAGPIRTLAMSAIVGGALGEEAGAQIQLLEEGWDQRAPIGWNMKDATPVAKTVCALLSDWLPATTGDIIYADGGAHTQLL
Outline: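 His6-InhA expressed in E. coli BL21(DE3) with 0.1 mM IPTG at 18 °C and purified on Ni-NTA. 70 nM enzyme pre-incubated 2 h with inhibitor at 10 µM in 30 mM PIPES, 150 mM NaCl, pH 6.8, 0.5% DMSO, 25 °C. Reaction started with DD-CoA plus NADH and followed at 340 nm. Initial velocity compared with a no-ligand control; triplicate.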

[3] = Cytotoxicity against mouse RAW264.7 cells at 50 uM after 72 hrs by MTT assay; format: cell-based; conditions: read-out: INH
Outline: (§2)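 RAW 264.7 macrophages exposed to compound for 72 h. Viability read as MTT conversion to formazan with a non-radioactive cell proliferation kit, reported as percentage growth inhibition.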

[4] = system: Mycobacterium tuberculosis; test: Antimicrobial activity against Mycobacterium tuberculosis H37Rv ATCC 27294 after 28 days by two-fold agar dilution method in presence of piperine; format: functional; conditions: H37Rv ATCC 27294, 672 h; outline: as §1
[5] = system: Mycobacterium tuberculosis; test: Antimicrobial activity against Mycobacterium tuberculosis H37Rv ATCC 27294 after 28 days by two-fold agar dilution method in presence of verapamil; format: functional; conditions: H37Rv ATCC 27294, 672 h; outline: as §1
[6] = Cytotoxicity against mouse RAW264.7 cells at 100 uM after 72 hrs by MTT assay; format: cell-based; conditions: read-out: INH; outline: as §2
[7] = molecular target: T2, Enoyl-[acyl-carrier-protein] reductase [NADH] (Mycobacterium tuberculosis, UniProt P9WGR1); test: Inhibition of Mycobacterium tuberculosis recombinant His6-tagged InhA expressed in Escherichia coli BL21(DE3) using 2-trans-decenoyl-CoA as substrate incubated for 2 hrs prior to substrate addition by spectrophotometry
T2 sequence (P9WGR1 whole entry): T1 sequence (whole entry)

[8] = molecular target: T1, Enoyl-[acyl-carrier-protein] reductase [NADH] (Mycobacterium tuberculosis)

CO[C@H]1/C=C/O[C@@]2(C)Oc3c(C)c(O)c4c(O)c(c(/C=N/N5CCN(C)CC5)c(O)c4c3C2=O)NC(=O)/C(C)=C\C=C\[C@H](C)[C@H](O)[C@@H](C)[C@@H](O)[C@@H](C)[C@H](OC(C)=O)[C@@H]1C [RIFAMPIN]
MIC [1]: 0.15 µM (≈ 0.123 µg/mL)

CC[C@@H](CO)NCCN[C@@H](CC)CO [ETHAMBUTOL]
MIC [1]: 7.64 µM (≈ 1.56 µg/mL)

O=C(Cn1c(=O)oc2ccccc21)NCc1ccco1
inhibition [2]: 30.1%
cytotoxicity at 72 h, 50 µM [3]: 32.8%
MIC [4]: 22.9 µM
MIC [5]: 22.9 µM
cytotoxicity at 72 h, 100 µM [6]: 33.8%
MIC [1]: 22.9 µM (≈ 6.25 µg/mL)

O=C(Cn1c(=O)oc2cc(Cl)ccc21)NCc1cccs1
inhibition [2]: 45.6%
cytotoxicity at 72 h, 50 µM [3]: 20.3%
MIC [4]: 9.64 µM
MIC [5]: 9.64 µM
cytotoxicity at 72 h, 100 µM [6]: 53.6%
MIC [1]: 38.7 µM (≈ 12.5 µg/mL)

O=C(Cn1c(=O)oc2cc(Cl)ccc21)Nc1ncc([N+](=O)[O-])s1
inhibition [2]: 72.6%
cytotoxicity at 72 h, 50 µM [3]: 14.3%
MIC [4]: 17.6 µM
MIC [5]: 8.81 µM
cytotoxicity at 72 h, 100 µM [6]: 50.6%
IC50 [7]: 6.82 µM
MIC [1]: 17.6 µM (≈ 6.25 µg/mL)

O=C(Cn1c(=O)oc2cc([N+](=O)[O-])ccc21)Nc1ccccc1
inhibition [2]: 46.1%
cytotoxicity at 72 h, 50 µM [3]: 18%
MIC [4]: 9.97 µM
MIC [5]: 19.9 µM
cytotoxicity at 72 h, 100 µM [6]: 26.4%
MIC [1]: 79.8 µM (≈ 25 µg/mL)

O=C(Cn1c(=O)oc2ccccc21)Nc1ccccc1
inhibition [2]: 32.4%
cytotoxicity at 72 h, 50 µM [3]: 35.1%
MIC [4]: 23.3 µM
MIC [5]: 23.3 µM
cytotoxicity at 72 h, 100 µM [6]: 39.8%
MIC [1]: 46.6 µM (≈ 12.5 µg/mL)

O=C(Cn1c(=O)oc2cc(Cl)ccc21)Nc1ccccn1
inhibition [2]: 51.6%
cytotoxicity at 72 h, 50 µM [3]: 33%
MIC [4]: 10.3 µM
MIC [5]: 10.3 µM
cytotoxicity at 72 h, 100 µM [6]: 43.7%
MIC [1]: 82.3 µM (≈ 25 µg/mL)

O=C(Cn1c(=O)oc2cc(Cl)ccc21)NCc1ccco1
inhibition [2]: 47.5%
cytotoxicity at 72 h, 50 µM [3]: 27.8%
MIC [4]: 10.2 µM
MIC [5]: 20.4 µM
cytotoxicity at 72 h, 100 µM [6]: 50.3%
MIC [1]: 40.8 µM (≈ 12.5 µg/mL)

O=C(Cn1c(=O)oc2ccccc21)Nc1cc(C(F)(F)F)ccc1Cl
inhibition [2]: 26.8%
cytotoxicity at 72 h, 50 µM [3]: 12.3%
MIC [4]: 16.9 µM
MIC [5]: 33.7 µM
cytotoxicity at 72 h, 100 µM [6]: 15.4%
MIC [1]: 67.4 µM (≈ 25 µg/mL)

O=C(Cn1c(=O)oc2ccccc21)Nc1nc2ccccc2s1
inhibition [2]: 42.1%
cytotoxicity at 72 h, 50 µM [3]: 43.5%
MIC [4]: 9.6 µM
MIC [5]: 9.6 µM
cytotoxicity at 72 h, 100 µM [6]: 59.6%
MIC [1]: 19.2 µM (≈ 6.25 µg/mL)

CC1COc2c(N3CCN(C)CC3)c(F)cc3c(=O)c(C(=O)O)cn1c23 (stereo unspecified) [OFLOXACIN]
MIC [1]: 2.16 µM (≈ 0.781 µg/mL)

O=C(Cn1c(=O)oc2cc([N+](=O)[O-])ccc21)Nc1ncc([N+](=O)[O-])s1
inhibition [2]: 82.4%
cytotoxicity at 72 h, 50 µM [3]: 20.2%
MIC [4]: 8.55 µM
MIC [5]: 8.55 µM
cytotoxicity at 72 h, 100 µM [6]: 43.8%
IC50 [7]: 5.12 µM
Tm [8]: 1.9 °C
MIC [1]: 17.1 µM (≈ 6.25 µg/mL)

O=C(Cn1c(=O)oc2cc([N+](=O)[O-])ccc21)NCc1ccco1
inhibition [2]: 36.9%
cytotoxicity at 72 h, 50 µM [3]: 26.8%
MIC [4]: 39.4 µM
MIC [5]: 39.4 µM
cytotoxicity at 72 h, 100 µM [6]: 60.1%
MIC [1]: 78.8 µM (≈ 25 µg/mL)

O=C(Cn1c(=O)oc2ccccc21)Nc1nc2ccc([N+](=O)[O-])cc2s1
inhibition [2]: 45.1%
cytotoxicity at 72 h, 50 µM [3]: 12.4%
MIC [4]: 4.21 µM
MIC [5]: 8.43 µM
cytotoxicity at 72 h, 100 µM [6]: 19.2%
MIC [1]: 33.8 µM (≈ 12.5 µg/mL)

O=C(Cn1c(=O)oc2ccccc21)Nc1cc(Cl)ccc1Cl
inhibition [2]: 19.5%
IC50 [7]: 22.1 µM

O=C(Cn1c(=O)oc2cc([N+](=O)[O-])ccc21)Nc1cc(C(F)(F)F)ccc1Cl
inhibition [2]: 32.2%
cytotoxicity at 72 h, 50 µM [3]: 12.8%
MIC [4]: 30.1 µM
MIC [5]: 15 µM
cytotoxicity at 72 h, 100 µM [6]: 31.6%
MIC [1]: 60.1 µM (≈ 25 µg/mL)
